For orientation: inhibition means the relative decrease from the control value, in per cent. The low end stands for a response near the control, the high end for a response far below the control. By IC50 is commonly meant the concentration that inhibits the measured activity by half.

SMILES strings stand for the structures. Structures can show the parent of a compound that is named as a salt.

The target in assay [1] is T1, DNA topoisomerase 2-alpha (Homo sapiens, UniProt P11388). The assay can be described thus: Inhibition of human topoisomerase-2 alpha at 100 uM using supercoiled pBR322 DNA as substrate after 30 mins by agarose gel electrophoresis method relative to control.
Assay [2] in a line: Cytotoxicity against human HCT15 cells assessed as reduction in cell growth after 72 hrs by CCK8 assay. It counts as functional, cell-based. The note with it: HCT-15, 72 h. The method, boiled down: (§1)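 Cells (2~4 x 10^4 per well) seeded overnight in media with 10% FBS, 37 °C, 5% CO₂, then exposed to graded compound concentrations for 72 h. CCK-8 solution added for a further 4 h; absorbance read at 450 nm. IC₅₀ from four-parameter logistic fit; adriamycin, etoposide and camptothecin as positive controls.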
On the technique in general: Formazan colour is commonly taken as a measure of viable cells.

A short description of assay [3]: Cytotoxicity against human T47D cells assessed as reduction in cell growth after 72 hrs by CCK8 assay. It is filed as functional, cell-based. The method, boiled down: as §1
The nature of assay [4]: Cytotoxicity against human HeLa cells assessed as reduction in cell growth after 72 hrs by CCK8 assay. It is filed as functional, cell-based. The method in brief: as §1
A short description of assay [5]: Cytotoxicity against human NCI-N87 cells assessed as reduction in cell growth after 72 hrs by CCK8 assay. The note with it: NCI-N87, 72 h. It counts as functional, cell-based. The method, boiled down: as §1
Assay [6] has as its target T1, DNA topoisomerase 2-alpha. As to the kind of experiment: Inhibition of human topoisomerase-2 alpha at 20 uM using supercoiled pBR322 DNA as substrate after 30 mins by agarose gel electrophoresis relative to control.

T1 sequence (P11388 whole entry): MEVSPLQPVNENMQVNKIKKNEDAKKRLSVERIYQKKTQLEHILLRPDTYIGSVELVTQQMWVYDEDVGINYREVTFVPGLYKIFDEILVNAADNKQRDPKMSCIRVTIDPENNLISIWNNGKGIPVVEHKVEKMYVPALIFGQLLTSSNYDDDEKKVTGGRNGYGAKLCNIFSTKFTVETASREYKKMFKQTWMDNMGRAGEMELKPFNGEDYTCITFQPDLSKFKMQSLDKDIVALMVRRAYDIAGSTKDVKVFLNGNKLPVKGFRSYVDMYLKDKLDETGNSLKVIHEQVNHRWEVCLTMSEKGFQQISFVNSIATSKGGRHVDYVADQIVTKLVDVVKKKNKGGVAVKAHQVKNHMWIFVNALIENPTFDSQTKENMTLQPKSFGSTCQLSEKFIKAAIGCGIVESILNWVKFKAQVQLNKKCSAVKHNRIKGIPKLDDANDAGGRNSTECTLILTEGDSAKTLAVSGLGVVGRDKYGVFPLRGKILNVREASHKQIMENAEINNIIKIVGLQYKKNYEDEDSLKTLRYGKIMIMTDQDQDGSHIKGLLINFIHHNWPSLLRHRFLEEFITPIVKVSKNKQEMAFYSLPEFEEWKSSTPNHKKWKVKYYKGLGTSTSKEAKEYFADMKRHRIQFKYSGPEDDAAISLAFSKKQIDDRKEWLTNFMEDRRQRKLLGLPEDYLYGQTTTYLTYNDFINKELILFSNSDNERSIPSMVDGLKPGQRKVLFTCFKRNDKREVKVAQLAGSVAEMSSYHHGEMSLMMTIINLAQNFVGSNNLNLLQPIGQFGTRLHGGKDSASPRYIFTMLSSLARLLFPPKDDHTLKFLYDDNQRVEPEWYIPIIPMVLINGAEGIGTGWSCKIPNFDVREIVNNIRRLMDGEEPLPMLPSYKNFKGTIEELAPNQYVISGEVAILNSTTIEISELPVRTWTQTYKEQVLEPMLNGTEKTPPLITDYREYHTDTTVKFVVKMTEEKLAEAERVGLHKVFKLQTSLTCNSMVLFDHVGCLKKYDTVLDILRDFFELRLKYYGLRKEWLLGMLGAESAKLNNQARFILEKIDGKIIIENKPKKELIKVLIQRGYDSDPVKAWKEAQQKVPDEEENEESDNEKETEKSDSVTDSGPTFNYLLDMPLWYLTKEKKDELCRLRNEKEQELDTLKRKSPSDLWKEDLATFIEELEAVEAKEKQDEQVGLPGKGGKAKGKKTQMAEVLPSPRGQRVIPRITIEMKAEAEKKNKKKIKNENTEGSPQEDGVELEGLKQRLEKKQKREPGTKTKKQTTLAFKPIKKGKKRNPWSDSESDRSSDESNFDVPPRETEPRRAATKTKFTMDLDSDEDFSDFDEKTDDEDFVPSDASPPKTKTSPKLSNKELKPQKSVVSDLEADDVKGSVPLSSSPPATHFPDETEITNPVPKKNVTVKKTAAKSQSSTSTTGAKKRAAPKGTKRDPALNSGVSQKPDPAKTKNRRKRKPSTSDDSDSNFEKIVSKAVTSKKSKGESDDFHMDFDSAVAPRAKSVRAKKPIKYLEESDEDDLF

In turn, `CCCCNCC(O)COc1cc(OCCCC)c2c(=O)c3cccc(OC)c3oc2c1` (stereo unspecified) came in with an inhibition in assay [1] of 24.2%. Moreover, the IC50 was determined as 6.02 µM in assay [2], 1.13 µM in assay [3], 7.65 µM in assay [4] and 1.64 µM in assay [5].
As to `CCCCNCC(O)COc1cc(OC(C)C)c2c(=O)c3cccc(OC)c3oc2c1` (stereo unspecified), the inhibition in assay [1] was determined as 7.5%. In addition, the half-maximal inhibitory concentration (IC50) in assay [2] was determined as 9.6 µM; in assay [3], 2.67 µM; in assay [4], 14.4 µM; in assay [5] it was 0.08 µM.
The corresponding values for `CCCCCOc1cc(OCC2CO2)cc2oc3ccccc3c(=O)c12` (stereo unspecified) are 0%, 3.28 µM, above 50 µM, 1.79 µM and 11 µM.
For the compound `CCCCNCC(O)COc1cc(OCc2ccccc2)c2c(=O)c3ccccc3oc2c1` (stereo unspecified), the inhibition in assay [1] is 65.4%; in assay [6], 22.2%. Besides, the 50% inhibitory concentration (IC50) in assay [2] worked out at 3.09 µM; in assay [3], 2.81 µM; in assay [4] it was 7.05 µM; in assay [5] it was 1.44 µM.
Regarding `CC[C@@]1(O)C(=O)OCc2c1cc1n(c2=O)Cc2cc3ccccc3nc2-1` [CAMPTOTHECIN], the IC50 is 0.0014 µM in assay [2], 0.08 µM in assay [3], 0.13 µM in assay [4] and 0.6 µM in assay [5].
Take `CCCCNCC(O)COc1cc(OCCCC)c2c(=O)c3ccccc3oc2c1` (stereo unspecified): the inhibition in assay [1] was 27.1%. The concentration for half-maximal inhibition (IC50) in assay [2] stood at 8.61 µM; in assay [3], 1.54 µM; in assay [4] it was 2.07 µM; in assay [5], 1.63 µM.
Turning to `CCCCNCC(O)COc1cc(OCC)c2c(=O)c3cccc(OC)c3oc2c1` (stereo unspecified), the inhibition in assay [1] is 10.7%. For the same compound, the half-inhibitory concentration (IC50) in assay [2] came to 10.6 µM; in assay [3] it was 4.28 µM; in assay [4] it was 23.5 µM; in assay [5], 2.24 µM.
The corresponding values for `CCOc1cc(OCC2CO2)cc2oc3ccccc3c(=O)c12` (stereo unspecified) are 0%, 3.96 µM, 3.6 µM, 0.8 µM and 3.91 µM.
The corresponding values for `COc1cccc2c(=O)c3c(OC(C)C)cc(OCC4CO4)cc3oc12` (stereo unspecified) are 1.5%, 0.31 µM, 1.75 µM, 1.87 µM and 3.12 µM.
As for `CCCCNCC(O)COc1cc(OCc2cccc(Cl)c2)c2c(=O)c3ccccc3oc2c1` (stereo unspecified), the inhibition in assay [1] was 56.3%; in assay [6] it was 22.4%. Further, the IC50 came out at 2.24 µM in assay [2], 1.17 µM in assay [3], 2.83 µM in assay [4] and 0.17 µM in assay [5].
Take `COc1cccc2c(=O)c3c(OCCc4ccc(Cl)cc4)cc(OCC4CO4)cc3oc12` (stereo unspecified): the inhibition in assay [1] was 0%. The IC50 in assay [2] is 45.2 µM; in assay [3] it was above 50 µM; in assay [4], above 50 µM; in assay [5], 1.49 µM.
As to `CCOc1cc(OCC2CO2)cc2oc3c(OC)cccc3c(=O)c12` (stereo unspecified), the inhibition in assay [1] is 2.5%. Also, the half-inhibitory concentration (IC50) in assay [2] came to 0.82 µM; in assay [3], 0.83 µM; in assay [4], 1.17 µM; in assay [5], 1.19 µM.
The corresponding values for `CCCCCOc1cc(OCC(O)CNCCCC)cc2oc3ccccc3c(=O)c12` (stereo unspecified) are 29.4%, 4.58 µM, 1.27 µM, 2.56 µM and 0.06 µM.
As for `CCCCNCC(O)COc1cc(OCc2cccc(C(F)(F)F)c2)c2c(=O)c3cccc(OC)c3oc2c1` (stereo unspecified), the inhibition was found to be 58.1% in assay [1] and 14.2% in assay [6]. In addition, the half-inhibitory concentration (IC50) in assay [2] worked out at 2.62 µM; in assay [3], 2 µM; in assay [4] it was 2.62 µM; in assay [5], 1.98 µM.
On to `COc1cccc2c1C(=O)c1c(O)c3c(c(O)c1C2=O)C[C@@](O)(C(=O)CO)C[C@@H]3O[C@H]1C[C@H](N)[C@H](O)[C@H](C)O1` [DOXORUBICIN HYDROCHLORIDE], for which the results for the IC50 in assay [3], in assay [4] and in assay [5] were 1.42 µM, 1.7 µM and 0.71 µM, respectively.
`CC(C)Oc1cc(OCC2CO2)cc2oc3ccccc3c(=O)c12` (stereo unspecified) yielded an inhibition in assay [1] of 0.1%. The IC50 is 1.63 µM in assay [2], 1.94 µM in assay [3], 1.62 µM in assay [4] and 0.29 µM in assay [5].
Turning to `CCCCNCC(O)COc1cc(OCc2ccccc2)c2c(=O)c3cccc(OC)c3oc2c1` (stereo unspecified), the values for the inhibition in assay [1] and in assay [6] were 51.6% and 11.1%, respectively. Moreover, the IC50 came out at 2.08 µM in assay [2], 2.4 µM in assay [3], 2.25 µM in assay [4] and 1.23 µM in assay [5].
Take `CCCCOc1cc(OCC2CO2)cc2oc3c(OC)cccc3c(=O)c12` (stereo unspecified): the inhibition in assay [1] was found to be 14.1%. For the same compound, the IC50 in assay [2] was determined as 0.22 µM; in assay [3], 1.63 µM; in assay [4] it was 1.08 µM; in assay [5], 0.31 µM.
The corresponding values for `COc1ccc(COc2cc(OCC3CO3)cc3oc4ccccc4c(=O)c23)cc1` (stereo unspecified) are 0%, 1.72 µM, 2.96 µM, 1.58 µM and 3.73 µM.
The corresponding values for `O=c1c2ccccc2oc2cc(OCC3CO3)cc(OCCc3ccc(Cl)cc3)c12` (stereo unspecified) are 0%, 5.27 µM, 0.97 µM, 4.91 µM and 2.02 µM.
The corresponding values for `CCCCCOc1cc(OCC2CO2)cc2oc3c(OC)cccc3c(=O)c12` (stereo unspecified) are 5%, 0.37 µM, 4.57 µM, 4.06 µM and 1.69 µM.
`CCCCNCC(O)COc1cc(OC(C)C)c2c(=O)c3ccccc3oc2c1` (stereo unspecified) displayed an inhibition in assay [1] of 1.5%. Besides, the IC50 in assay [2] was found to be 43.4 µM; in assay [3], 4.71 µM; in assay [4] it was 36.6 µM; in assay [5] it was 2.05 µM.
In assay [1], `COc1cccc(COc2cc(OCC3CO3)cc3oc4ccccc4c(=O)c23)c1` (stereo unspecified) had an inhibition of 0%. Further, the concentration for half-maximal inhibition (IC50) in assay [2] is 1.49 µM; in assay [3], 3.73 µM; in assay [4], 1.57 µM; in assay [5], 3.26 µM.
The corresponding values for `CCCCOc1cc(OCC2CO2)cc2oc3ccccc3c(=O)c12` (stereo unspecified) are 0%, 2.45 µM, 3.75 µM, 1.81 µM and 4.55 µM.
The corresponding values for `COc1cccc2c(=O)c3c(OCc4cccc(Cl)c4)cc(OCC4CO4)cc3oc12` (stereo unspecified) are 1.7%, 0.17 µM, 1.55 µM, 1.7 µM and 0.95 µM.
The matching figures for `O=c1c2ccccc2oc2cc(OCC3CO3)cc(OCc3cccc(C(F)(F)F)c3)c12` (stereo unspecified): 0%, 5.08 µM, 2.3 µM, 4.28 µM and 1.36 µM.
`O=c1c2ccccc2oc2cc(OCC3CO3)cc(OCc3ccccc3)c12` (stereo unspecified) came in with an inhibition in assay [1] of 0%. In addition, the half-maximal inhibitory concentration (IC50) worked out at 1.5 µM in assay [2], 3.06 µM in assay [3], 1.92 µM in assay [4] and 5.07 µM in assay [5].
The matching figures for `O=c1c2ccccc2oc2cc(OCC3CO3)cc(OCc3cccc(Cl)c3)c12` (stereo unspecified): 0%, 1.96 µM, 3.3 µM, 3.57 µM and 1.89 µM.
The corresponding values for `COc1cccc(COc2cc(OCC3CO3)cc3oc4c(OC)cccc4c(=O)c23)c1` (stereo unspecified) are 0%, 0.35 µM, 4.05 µM, 2.43 µM and 1.32 µM.
The corresponding values for `COc1ccc(COc2cc(OCC3CO3)cc3oc4c(OC)cccc4c(=O)c23)cc1` (stereo unspecified) are 0%, 0.42 µM, 7.68 µM, 1.74 µM and 1.41 µM.
In assay [1], `CCCCNCC(O)COc1cc(OCC)c2c(=O)c3ccccc3oc2c1` (stereo unspecified) yielded an inhibition of 4.8%. For the same compound, the IC50 in assay [2] was 28.2 µM; in assay [3] it was 7.02 µM; in assay [4], above 50 µM; in assay [5] it was 1.77 µM.
The matching figures for `COc1cccc2c(=O)c3c(OCCc4cccc(Cl)c4)cc(OCC4CO4)cc3oc12` (stereo unspecified): 0%, 1.08 µM, 2.74 µM, 0.47 µM and 1.11 µM.
Consider `COc1cccc2c(=O)c3c(OCc4cccc(C(F)(F)F)c4)cc(OCC4CO4)cc3oc12` (stereo unspecified), for which, in assay [1], the inhibition was determined as 0%. In addition, the IC50 in assay [2] was 0.36 µM; in assay [3], 2.87 µM; in assay [4], 4.27 µM; in assay [5], 2.24 µM.
The matching figures for `O=c1c2ccccc2oc2cc(OCC3CO3)cc(OCCc3cccc(Cl)c3)c12` (stereo unspecified): 0%, 4.13 µM, 1.36 µM, 1.46 µM and 3.18 µM.
The matching figures for `COc1cccc2c(=O)c3c(OCc4ccccc4)cc(OCC4CO4)cc3oc12` (stereo unspecified): 3.3%, 0.34 µM, 2.02 µM, 1.66 µM and 1.75 µM.

The values above are taken from ChEMBL document CHEMBL3870311, “Synthesis and biological evaluation of C1-O-substituted-3-(3-butylamino-2-hydroxy-propoxy)-xanthen-9-one as topoisomerase IIα catalytic inhibitors” (Eur J Med Chem, 2016).
